Measured values: publication PMC6754270 (Cell chemical biology, 2019)
Several values for one entry are separate records, joined by “and”; a condition that tells them apart may be missing. Equal entries are not always repeated. Where two headings read alike, the source gives them in different places.

How the values were obtained:
human VCP/p97 T688A = conditions: sensor-II variability hot-spot mutation; ref Anderson et al., 2015; cited from earlier work
[1] = target: T1, spastin-AAA-WT (aa 445–758) (Drosophila melanogaster, UniProt Q8I0P1); assay: Differential scanning fluorimetry, spastin-AAA-WT; assay type: binding; conditions: 100 µM compound, vs DMSO, n=2
T1 sequence (Q8I0P1 445-758): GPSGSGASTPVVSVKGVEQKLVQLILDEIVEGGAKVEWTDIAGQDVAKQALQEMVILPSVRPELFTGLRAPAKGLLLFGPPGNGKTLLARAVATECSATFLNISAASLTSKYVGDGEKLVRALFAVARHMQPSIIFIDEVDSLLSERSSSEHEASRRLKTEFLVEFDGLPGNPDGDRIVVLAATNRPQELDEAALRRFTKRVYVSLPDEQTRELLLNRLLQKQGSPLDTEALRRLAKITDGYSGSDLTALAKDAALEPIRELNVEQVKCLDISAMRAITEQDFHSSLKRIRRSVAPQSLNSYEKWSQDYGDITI
Method in brief: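 Drosophila spastin AAA domain (aa 445–758), expressed as a GST fusion in E. coli Rosetta, protease-cleaved and purified by anion exchange and gel filtration. Tm taken as minimum of first-derivative melt curve; n=2, range shown.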

[2] = target: T2, spastin-WT (Drosophila melanogaster spastin, aa 209–758) (Drosophila melanogaster, UniProt Q8I0P1); conditions: ref Cupido et al., 2019; cited from earlier work
T2 sequence (Q8I0P1 209-758): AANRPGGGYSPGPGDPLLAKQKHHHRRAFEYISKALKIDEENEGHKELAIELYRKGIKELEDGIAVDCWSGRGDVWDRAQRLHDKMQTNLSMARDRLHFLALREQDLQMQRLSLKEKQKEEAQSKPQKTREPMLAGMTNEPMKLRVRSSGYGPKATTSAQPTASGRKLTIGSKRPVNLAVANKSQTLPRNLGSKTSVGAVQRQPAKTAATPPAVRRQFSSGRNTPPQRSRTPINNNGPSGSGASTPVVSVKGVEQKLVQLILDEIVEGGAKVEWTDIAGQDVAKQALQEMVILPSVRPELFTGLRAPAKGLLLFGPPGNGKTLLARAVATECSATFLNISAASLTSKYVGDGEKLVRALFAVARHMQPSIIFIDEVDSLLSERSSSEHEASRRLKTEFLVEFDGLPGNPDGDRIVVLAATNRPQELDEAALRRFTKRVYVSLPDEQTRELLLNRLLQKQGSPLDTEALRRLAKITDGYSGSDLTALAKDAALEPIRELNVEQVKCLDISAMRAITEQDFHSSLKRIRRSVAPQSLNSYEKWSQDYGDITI

[3] = target: T2, spastin-WT (Drosophila melanogaster spastin, aa 209–758); assay: Steady-state ATPase activity, NADH-coupled assay, spastin-WT; assay type: biochemical
[4] = target: spastin-T692A (aa 209–758) (Drosophila melanogaster, UniProt Q8I0P1, T692A); assay: Steady-state ATPase activity, NADH-coupled assay, spastin-T692A; assay type: biochemical; conditions: for Change in inhibitor potency, T692A (sensor-II) vs wild-type: ATPase assay, compound 1: increase in potency
Sequence of spastin-T692A (aa 209–758) (Q8I0P1 209-758 T692A): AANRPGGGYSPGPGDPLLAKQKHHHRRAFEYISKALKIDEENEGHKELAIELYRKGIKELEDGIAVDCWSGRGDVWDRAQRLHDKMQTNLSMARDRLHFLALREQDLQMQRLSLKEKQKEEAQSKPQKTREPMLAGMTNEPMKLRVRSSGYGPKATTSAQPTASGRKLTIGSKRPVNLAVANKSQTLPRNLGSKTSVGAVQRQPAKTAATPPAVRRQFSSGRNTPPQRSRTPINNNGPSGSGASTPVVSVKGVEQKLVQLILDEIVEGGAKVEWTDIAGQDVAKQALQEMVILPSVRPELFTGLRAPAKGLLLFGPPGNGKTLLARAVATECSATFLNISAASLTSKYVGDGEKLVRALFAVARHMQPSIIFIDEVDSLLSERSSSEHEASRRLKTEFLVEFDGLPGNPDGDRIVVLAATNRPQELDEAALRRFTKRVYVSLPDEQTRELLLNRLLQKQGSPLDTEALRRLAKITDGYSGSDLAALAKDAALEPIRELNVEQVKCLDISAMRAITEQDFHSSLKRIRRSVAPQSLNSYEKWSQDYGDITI

[5] = target: spastin-Q488V (aa 209–758) (Drosophila melanogaster, UniProt Q8I0P1, Q488V); assay: Steady-state ATPase activity, NADH-coupled assay, spastin-Q488V; assay type: biochemical; conditions: for Change in inhibitor potency, Q488V (N-loop) vs wild-type: ATPase assay, compound 4: reduction in potency
Sequence of spastin-Q488V (aa 209–758) (Q8I0P1 209-758 Q488V): as the sequence (Q8I0P1 209-758 T692A) above, with Q280V, A484T counted along it

[6] = target: spastin-AAA-Q488V (aa 445–758) (Drosophila melanogaster, UniProt Q8I0P1, Q488V); assay: Differential scanning fluorimetry, spastin-AAA-Q488V; assay type: binding; conditions: 100 µM compound, vs DMSO, n=2
Sequence of spastin-AAA-Q488V (aa 445–758) (Q8I0P1 445-758 Q488V): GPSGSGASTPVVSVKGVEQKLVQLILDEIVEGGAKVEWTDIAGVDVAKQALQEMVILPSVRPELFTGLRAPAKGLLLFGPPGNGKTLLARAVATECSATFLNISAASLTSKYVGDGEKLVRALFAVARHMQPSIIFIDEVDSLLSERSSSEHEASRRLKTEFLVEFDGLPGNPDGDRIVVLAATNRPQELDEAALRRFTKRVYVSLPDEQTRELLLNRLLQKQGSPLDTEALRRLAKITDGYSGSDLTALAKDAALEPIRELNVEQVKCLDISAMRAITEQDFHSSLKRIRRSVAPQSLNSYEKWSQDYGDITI

katanin (Xl-katanin) [7] = target: T3, katanin (Xl-katanin) (Xenopus laevis, UniProt Q9PUL2); conditions: ref Cupido et al., 2019; cited from earlier work
T3 sequence (Q9PUL2 whole entry, the tested form may be a part): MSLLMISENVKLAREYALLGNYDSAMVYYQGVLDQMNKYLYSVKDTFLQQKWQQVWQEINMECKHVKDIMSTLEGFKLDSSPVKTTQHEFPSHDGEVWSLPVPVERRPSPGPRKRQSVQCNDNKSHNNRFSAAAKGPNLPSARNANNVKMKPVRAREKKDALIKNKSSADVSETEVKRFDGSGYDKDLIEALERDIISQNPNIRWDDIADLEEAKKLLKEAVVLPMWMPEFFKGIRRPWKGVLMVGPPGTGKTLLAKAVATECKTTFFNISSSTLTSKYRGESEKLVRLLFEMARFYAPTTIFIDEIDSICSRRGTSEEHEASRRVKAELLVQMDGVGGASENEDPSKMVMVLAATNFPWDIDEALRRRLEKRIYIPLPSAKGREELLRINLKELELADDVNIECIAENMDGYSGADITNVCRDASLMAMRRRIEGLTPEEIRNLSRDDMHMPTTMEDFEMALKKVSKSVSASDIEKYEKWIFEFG

[8] = target: spastin-AAA-T692A (aa 445–758) (Drosophila melanogaster, UniProt Q8I0P1, T692A); assay: Differential scanning fluorimetry, spastin-AAA-T692A; assay type: binding; conditions: 100 µM compound, vs DMSO, n=2
Sequence of spastin-AAA-T692A (aa 445–758) (Q8I0P1 445-758 T692A): as the sequence (Q8I0P1 445-758 Q488V) above, with V44Q, T248A counted along it

[9] = target: spastin-AAA-N527C (aa 445–758) (Drosophila melanogaster, UniProt Q8I0P1, N527C); assay: Differential scanning fluorimetry, spastin-AAA-N527C; assay type: binding; conditions: 100 µM compound, vs DMSO, n=2
Sequence of spastin-AAA-N527C (aa 445–758) (Q8I0P1 445-758 N527C): as the sequence (Q8I0P1 445-758 Q488V) above, with V44Q, N83C counted along it

[10] = target: spastin-N527C (aa 209–758) (Drosophila melanogaster, UniProt Q8I0P1, N527C); assay: Steady-state ATPase activity, NADH-coupled assay, spastin-N527C; assay type: biochemical; conditions: for Change in inhibitor potency, N527C (P-loop) vs wild-type: ATPase assay, compound 4: reduction in potency
Sequence of spastin-N527C (aa 209–758) (Q8I0P1 209-758 N527C): as the sequence (Q8I0P1 209-758 T692A) above, with N319C, A484T counted along it

[11] = target: T4, fidgetin-like 1 (Hs-FIGL1) (Homo sapiens, UniProt Q6PIW4); conditions: ref Cupido et al., 2019; cited from earlier work
T4 sequence (Q6PIW4 1-674): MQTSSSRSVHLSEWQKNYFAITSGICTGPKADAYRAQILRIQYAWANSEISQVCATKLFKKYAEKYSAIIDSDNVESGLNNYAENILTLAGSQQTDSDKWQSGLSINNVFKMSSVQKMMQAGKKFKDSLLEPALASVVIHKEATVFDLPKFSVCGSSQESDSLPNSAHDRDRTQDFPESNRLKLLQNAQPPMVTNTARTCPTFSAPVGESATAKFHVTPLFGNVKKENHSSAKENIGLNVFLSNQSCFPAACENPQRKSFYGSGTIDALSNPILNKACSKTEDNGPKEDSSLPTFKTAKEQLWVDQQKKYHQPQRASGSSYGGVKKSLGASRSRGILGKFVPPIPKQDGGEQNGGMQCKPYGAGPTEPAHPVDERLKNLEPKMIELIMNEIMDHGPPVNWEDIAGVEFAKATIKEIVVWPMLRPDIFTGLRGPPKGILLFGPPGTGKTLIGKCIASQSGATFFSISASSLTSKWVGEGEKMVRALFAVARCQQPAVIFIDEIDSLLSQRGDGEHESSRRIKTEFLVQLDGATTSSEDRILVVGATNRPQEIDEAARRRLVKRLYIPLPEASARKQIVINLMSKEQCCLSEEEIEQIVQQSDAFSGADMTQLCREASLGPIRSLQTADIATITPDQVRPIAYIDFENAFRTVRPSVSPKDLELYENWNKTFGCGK

VPS4B (Hs-VPS4B) = target: T5, VPS4B (Hs-VPS4B) (Homo sapiens, UniProt O75351); assay: Steady-state ATPase activity of VPS4B; assay type: biochemical, H. sapiens; conditions: 2 µM compound, 0.5 mM MgATP, n=2
T5 sequence (O75351 1-444): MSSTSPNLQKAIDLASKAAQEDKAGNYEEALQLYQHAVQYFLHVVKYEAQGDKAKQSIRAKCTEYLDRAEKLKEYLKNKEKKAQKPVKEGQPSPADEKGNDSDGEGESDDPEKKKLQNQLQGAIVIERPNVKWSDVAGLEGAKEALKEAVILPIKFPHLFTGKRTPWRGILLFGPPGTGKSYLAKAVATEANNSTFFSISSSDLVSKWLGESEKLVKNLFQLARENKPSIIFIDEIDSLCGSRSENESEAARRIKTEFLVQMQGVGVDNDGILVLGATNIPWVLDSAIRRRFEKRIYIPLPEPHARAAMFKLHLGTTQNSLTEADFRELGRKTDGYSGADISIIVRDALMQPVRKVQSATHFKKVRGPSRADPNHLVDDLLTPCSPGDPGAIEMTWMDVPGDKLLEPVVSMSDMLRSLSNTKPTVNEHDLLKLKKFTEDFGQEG

katanin (Xl-katanin) [12] = target: T3, katanin (Xl-katanin); assay: Steady-state ATPase activity of katanin; assay type: biochemical, X. laevis; conditions: 2 µM compound, 0.5 mM MgATP, n=2
[13] = target: T4, fidgetin-like 1 (Hs-FIGL1); assay: Steady-state ATPase activity of fidgetin-like 1; assay type: biochemical, H. sapiens; conditions: 2 µM compound, 0.5 mM MgATP, n=2

SMILES | Observed ∆Tm, spastin-AAA-WT [1] | IC50 [4] [nM] | Change in inhibitor potency, T692A (sensor-II) vs wild-type [4] | IC50 [5] [µM] | Change in inhibitor potency, Q488V (N-loop) vs wild-type [5] | Observed ∆Tm, spastin-AAA-Q488V [6] | Observed ∆Tm, spastin-AAA-T692A [8] | Observed ∆Tm, spastin-AAA-N527C [9] | IC50 [10] [µM] | Change in inhibitor potency, N527C (P-loop) vs wild-type [10] | other results
Cc1cc2c(C(N)=O)cccc2n1-c1nc2c(c(NCc3ccccc3)n1)COCC2 [CB-5083] |  |  |  |  |  |  |  |  |  |  | Change in compound potency, T688A vs wild-type VCP/p97 (human VCP/p97 T688A): > 60 fold
Nc1nc(Nc2ccc(S(N)(=O)=O)cc2)nn1C(=O)c1c(F)cccc1F [compound 1, 4-((5-amino-1-(2,6-difluorobenzoyl)-1H-1,2,4-triazol-3-yl)amino)benzenesulfonamide] | ~ 4.5 °C | 900 ± 100 | ~ 7 fold | 8.9 ± 0.5 | less than 2 fold | ~ 4.5 °C | ~ 6.2 °C | ~ 4.3 °C | 6 ± 1 | less than 2 fold | Effect on ATPase activity of spastin [2]: blocks the ATPase activity; IC50 ([3]; IC50, inhibition of steady-state ATPase activity of spastin-WT, 0.5 mM MgATP, average ± s.d., n=3): 5.7 µM and 5.8 µM; Mechanism of inhibition ([3]; range of ATP concentrations, apparent K1/2 for ATP increased, kcat not altered): ATP competitive mechanism of inhibition; Effect on ATPase activity of katanin (katanin (Xl-katanin) [7]): blocks the ATPase activity; Effect on ATPase activity of fidgetin-like 1 [11]: blocks the ATPase activity
CNC(=O)c1cccc(Nc2nc(N)n(C(=O)c3c(F)cccc3OC)n2)c1 [compound 4, 3-((5-amino-1-(2-fluoro-6-methoxybenzoyl)-1H-1,2,4-triazol-3-yl)amino)-N-methylbenzamide] | ~ 6.7 °C | 220 ± 40 | did not change the potency | 2.6 ± 0.15 | ~ 11 fold | ~ 5.0 °C | ~ 7.2 °C | ~ 4.5 °C | 1.11 ± 0.21 | ~ 4 fold | IC50 [3]: 0.23 ± 0.02 µM; Inhibition of steady-state ATPase activity of spastin ([3]; 2 µM compound, 0.5 mM MgATP, n=2): potently inhibits; Inhibition of steady-state ATPase activity of VPS4B (VPS4B (Hs-VPS4B)): does not substantially inhibit; Inhibition of steady-state ATPase activity of katanin (katanin (Xl-katanin) [12]): does not substantially inhibit; Inhibition of steady-state ATPase activity of fidgetin-like 1 [13]: does not substantially inhibit
